Data on four molecules can be found in ChEMBL document CHEMBL1152259, “Synthesis of new sulfonate and phosphonate derivatives for cation-independent mannose 6-phosphate receptor targeting” (Bioorg Med Chem Lett, 2008).

Each structure is given as a SMILES string.

Series [1] is described as follows: Cytotoxicity against human fibroblast up to 100 uM after 4 days by MTT assay. It counts as cell-based. To be noted: 96 h. The procedure, abridged: (§1)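 Human fibroblasts, MCF7 and MDA-MB-231 cells exposed in culture medium for 4 days to increasing concentrations up to 100 µM, with untreated controls. Proliferation read by MTT assay. Triplicates from one experiment, confirmed in two further experiments.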

In a further series the test system is Serum. Description: Stability in human serum after 2 days. The series is classed as ADME, cell-free. To be noted: 48 h. The procedure, abridged: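 Analogs incubated 2 days at 37 °C with 75% human serum or without serum. Residual capacity to inhibit biotinylated CI-M6PR binding to plate-adsorbed pentamannose 6-phosphate was then assayed. Result expressed relative to day-0 controls with or without serum, set as 100%. Mean ± standard deviations of triplicates, confirmed in two further experiments.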

For the next series, the system named is MDA-MB-231. The series can be described thus: Cytotoxicity against human MDA-MB-231 cells up to 100 uM by MTT assay. The series is classed as cell-based. The procedure, abridged: as §1
In general terms: Tetrazolium assays rely on reduction of a dye to a coloured formazan, in cell work by metabolically active cells.

The test system of the next series is MCF7. Description: Cytotoxicity against human MCF7 cells up to 100 uM by MTT assay. The series is classed as cell-based. The procedure, abridged:
as §1

For series [2], the target named is Insulin-like growth factor 2 receptor ([…], cation-independent mannose-6-phosphate receptor, CI-MPR; hIGF-IIR) (Homo sapiens, UniProt P11717). The series can be described thus: Binding affinity to CI-M6PR. The procedure, abridged: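 Competitive displacement ELISA: biotinylated CI-M6PR bound to pentamannose 6-phosphate adsorbed on microtiter wells, challenged with increasing analog concentrations. Remaining bound receptor detected with streptavidin/peroxidase and o-phenylenediamine substrate by optical density. IC50 taken from dose-inhibition curves. Mean of triplicates from one experiment, confirmed in two further experiments.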
UniProt P11717, sequence (P11717 whole entry, looked up): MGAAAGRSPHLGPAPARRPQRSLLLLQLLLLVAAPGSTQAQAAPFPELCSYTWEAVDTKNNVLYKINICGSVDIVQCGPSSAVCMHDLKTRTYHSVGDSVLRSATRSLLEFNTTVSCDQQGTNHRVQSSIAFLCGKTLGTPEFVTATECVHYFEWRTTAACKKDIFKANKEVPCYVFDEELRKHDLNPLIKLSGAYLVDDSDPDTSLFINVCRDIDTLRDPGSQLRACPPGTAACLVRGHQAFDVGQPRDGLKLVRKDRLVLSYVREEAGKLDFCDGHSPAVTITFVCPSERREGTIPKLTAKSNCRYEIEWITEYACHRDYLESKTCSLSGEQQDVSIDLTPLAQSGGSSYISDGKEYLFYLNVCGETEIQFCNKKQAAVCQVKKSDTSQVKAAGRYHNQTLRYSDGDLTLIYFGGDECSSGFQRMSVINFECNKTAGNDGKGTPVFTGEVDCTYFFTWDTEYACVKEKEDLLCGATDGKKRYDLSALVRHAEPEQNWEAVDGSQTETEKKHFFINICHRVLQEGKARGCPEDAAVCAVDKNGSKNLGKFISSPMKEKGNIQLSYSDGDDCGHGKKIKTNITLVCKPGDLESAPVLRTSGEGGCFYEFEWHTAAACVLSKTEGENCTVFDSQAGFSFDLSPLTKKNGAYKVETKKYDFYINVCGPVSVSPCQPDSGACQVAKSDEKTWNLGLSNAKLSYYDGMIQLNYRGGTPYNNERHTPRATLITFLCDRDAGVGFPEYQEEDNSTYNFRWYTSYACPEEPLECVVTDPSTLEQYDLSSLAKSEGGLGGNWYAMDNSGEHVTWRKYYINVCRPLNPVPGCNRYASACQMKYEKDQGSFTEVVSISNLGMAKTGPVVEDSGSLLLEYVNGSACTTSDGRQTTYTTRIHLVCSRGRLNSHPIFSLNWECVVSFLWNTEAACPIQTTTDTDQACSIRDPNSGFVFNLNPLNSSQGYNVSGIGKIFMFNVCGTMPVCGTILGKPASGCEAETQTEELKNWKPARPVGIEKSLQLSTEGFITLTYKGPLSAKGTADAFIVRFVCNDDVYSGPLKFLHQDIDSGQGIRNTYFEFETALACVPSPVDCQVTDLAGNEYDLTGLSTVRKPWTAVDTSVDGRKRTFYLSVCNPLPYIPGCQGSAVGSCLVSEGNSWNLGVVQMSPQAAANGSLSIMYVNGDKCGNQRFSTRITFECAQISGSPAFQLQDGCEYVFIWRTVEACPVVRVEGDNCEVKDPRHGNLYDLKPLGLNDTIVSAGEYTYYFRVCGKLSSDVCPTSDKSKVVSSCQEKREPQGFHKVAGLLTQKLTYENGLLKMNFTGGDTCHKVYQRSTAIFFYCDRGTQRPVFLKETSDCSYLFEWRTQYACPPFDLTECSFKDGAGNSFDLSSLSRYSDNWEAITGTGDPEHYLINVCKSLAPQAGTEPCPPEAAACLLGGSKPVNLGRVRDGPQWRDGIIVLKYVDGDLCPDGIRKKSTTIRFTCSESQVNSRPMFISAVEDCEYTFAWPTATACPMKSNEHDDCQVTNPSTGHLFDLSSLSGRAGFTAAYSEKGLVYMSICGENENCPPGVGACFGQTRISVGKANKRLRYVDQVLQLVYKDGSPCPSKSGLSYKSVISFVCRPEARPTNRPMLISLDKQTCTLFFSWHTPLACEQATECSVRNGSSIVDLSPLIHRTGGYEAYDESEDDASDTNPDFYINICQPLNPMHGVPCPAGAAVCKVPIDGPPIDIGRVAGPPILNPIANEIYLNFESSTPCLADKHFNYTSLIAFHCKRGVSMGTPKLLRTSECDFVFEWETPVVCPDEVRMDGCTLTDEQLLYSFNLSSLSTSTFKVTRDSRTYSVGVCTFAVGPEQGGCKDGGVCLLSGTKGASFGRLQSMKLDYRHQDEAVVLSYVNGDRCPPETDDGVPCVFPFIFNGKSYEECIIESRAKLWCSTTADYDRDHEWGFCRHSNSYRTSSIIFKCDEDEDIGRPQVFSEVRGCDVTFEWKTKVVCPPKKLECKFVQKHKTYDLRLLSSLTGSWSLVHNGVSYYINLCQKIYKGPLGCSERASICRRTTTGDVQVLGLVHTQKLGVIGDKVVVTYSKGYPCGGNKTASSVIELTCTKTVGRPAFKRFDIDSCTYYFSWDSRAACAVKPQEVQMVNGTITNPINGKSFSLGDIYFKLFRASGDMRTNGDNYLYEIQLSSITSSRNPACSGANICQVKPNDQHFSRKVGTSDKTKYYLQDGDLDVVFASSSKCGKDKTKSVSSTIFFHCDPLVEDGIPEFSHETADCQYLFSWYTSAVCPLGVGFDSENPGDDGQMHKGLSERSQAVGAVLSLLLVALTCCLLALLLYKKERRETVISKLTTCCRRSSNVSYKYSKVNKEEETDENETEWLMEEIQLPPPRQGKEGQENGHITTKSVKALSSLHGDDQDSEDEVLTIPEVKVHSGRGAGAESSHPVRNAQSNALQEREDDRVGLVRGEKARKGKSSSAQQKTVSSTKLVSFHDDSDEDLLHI

By IC50 is commonly meant the concentration that gives 50% inhibition. `CO[C@H]1O[C@H](/C=C/P(=O)([O-])[O-])[C@@H](O)[C@H](O)[C@@H]1O.[Na+].[Na+]`: the Activity entry (in series [1]; in the series with MDA-MB-231; in the series on MCF7) was “Not Active” throughout. In the series on Serum, the Stability result was “Stable”. In series [2], this molecule returned an IC50 of 22 µM.

Consider `O=P(O)(O)OC[C@H]1OC(O)[C@@H](O)[C@@H](O)[C@@H]1O` (stereo partly specified), for which the IC50 in series [2] turned out to be 23 µM.

For `CO[C@H]1O[C@H](/C=C/S(=O)(=O)[O-])[C@@H](O)[C@H](O)[C@@H]1O.[Na+]`, the Activity entry (in series [1]; with MDA-MB-231; in the series with MCF7) was “Not Active” each time. Moreover, the Stability entry with Serum is “Stable”. Besides, in series [2], the IC50 was determined as 71 µM.

On to `CO[C@H]1O[C@H](CCS(=O)(=O)[O-])[C@@H](O)[C@H](O)[C@@H]1O.[Na+]`, for which the Activity entry (in series [1]; in the series with MDA-MB-231; in the series with MCF7) was “Not Active” each time. Further, in the series on Serum, the Stability entry is recorded as “Stable”. This molecule also showed a half-maximal inhibitory concentration (IC50) in series [2] of 150 µM.
